According to ChEMBL document CHEMBL2146361, “Identification of novel α7 nicotinic receptor ligands by in silico screening against the crystal structure of a chimeric α7 receptor ligand binding domain” (Bioorg Med Chem, 2012):

The compounds below were run against Neuronal acetylcholine receptor subunit alpha-7 (Homo sapiens, UniProt P36544) (assay: Displacement of [3H]epibatidine from chimeric human alpha7-5-HT3A receptor expressed in HEK293 cells after 2 hrs by scintillation counter analysis).
Assay type: cell-based
How it was run: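 HEK293 cells grown in DMEM:F12 with 10% fetal calf serum at 37 °C, 7% CO₂, transiently transfected (PEI) and harvested after 2–3 days. 50 μg membranes incubated in 10 mM HEPES pH 7.4 with 3 nM [³H]epibatidine, ≥2 h at 4 °C, 10-point competition; non-specific binding with 3 mM (−)-nicotine.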

Chain of Neuronal acetylcholine receptor subunit alpha-7 (P36544 23-502 limits assumed): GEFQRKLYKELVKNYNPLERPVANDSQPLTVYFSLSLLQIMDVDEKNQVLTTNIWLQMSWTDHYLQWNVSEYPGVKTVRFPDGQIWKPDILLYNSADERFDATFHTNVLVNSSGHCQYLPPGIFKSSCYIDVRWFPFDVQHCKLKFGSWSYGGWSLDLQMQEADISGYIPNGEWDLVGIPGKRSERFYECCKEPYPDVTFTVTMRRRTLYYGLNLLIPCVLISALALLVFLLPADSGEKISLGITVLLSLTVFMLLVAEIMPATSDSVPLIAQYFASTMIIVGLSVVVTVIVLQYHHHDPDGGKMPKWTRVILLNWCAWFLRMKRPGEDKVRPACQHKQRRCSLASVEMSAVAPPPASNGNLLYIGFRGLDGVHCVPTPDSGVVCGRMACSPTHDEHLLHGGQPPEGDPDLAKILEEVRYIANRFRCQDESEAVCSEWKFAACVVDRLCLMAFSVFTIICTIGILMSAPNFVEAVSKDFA

SMILES | pKi | pKd | Ki
CC1C(c2ccccc2)NC(c2ccccc2)C(C)C1(C)O (configuration not stated) | 5.4 | – | –
CN1CCc2[nH]c3ccccc3c2C1 | 5.2 | – | –
Clc1ccc(C2CC3CCC2N3)cn1 (configuration not stated) [EPIBATIDINE] | – | 8.2 | –
CC1/C(=N/O)CC(c2ccccc2)N(C)C1c1ccccc1 (configuration not stated) | 5.3 | – | –
CC1CCN2CCc3c([nH]c4ccccc34)C2C1 (configuration not stated) | 6.4 | – | 400 nM
c1ccc(C2CN3CCC2CC3)cc1 (configuration not stated) | 6.7 | – | 200 nM
COc1cc2c(cc1OC)C1CC(c3ccccc3)CCN1CC2 (configuration not stated) | 5.8 | – | –
CC1CC2(CCCCCC2)NCc2ccccc21 (configuration not stated) | 5.1 | – | –
N#CCOCC(O)C[n+]1ccccc1 (configuration not stated) | 5.6 | – | –
CC1CCN(CC(O)COc2ccc(-c3ccccc3)cc2)CC1 (configuration not stated) | 5.7 | – | –
